What was measured:
Type in all cases: cell-based, rat
[1] = system: IEC-6 stable cell line expressing SEAP; assay: SEAP enzyme activity assay; details: ritonavir 15 µM; VC 15 µg/ml, VE 20 µg/ml, EL 20 µg/ml, OA 10 µg/ml; 24 h
Summary of the method: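 An IEC-6 line stably transfected with pSEAP reporter plasmid is treated for 24 h with test compound (15 µM) alone or with individual antioxidant. DMSO is the vehicle control and thapsigargin 100 nM is the ER-stress reference. Secreted alkaline phosphatase activity is expressed as percent of vehicle control. Results are mean ± SD of 3 independent experiments.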

CHOP = assay: Western blot analysis of CHOP; details: IEC-6 cells, 4 h; for Effect of antioxidant on ritonavir-induced CHOP expression: ritonavir 15 µM
IEC-6 cells = assay: Measurement of intracellular ROS; details: ritonavir 15 µM, VC 15 µg/ml, EL 20 µg/ml, OA 10 µg/ml, 4 h
Summary of the method: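 IEC-6 rat intestinal epithelial cells (passages 15-20; DMEM, 10% FBS, 0.1 U/mL insulin, penicillin/streptomycin, 37 °C, 5% CO2) in 12-well plates are exposed for 4 h to test compound with or without antioxidant, all in DMSO. One fraction is used for protein. The other is lysed in 0.1 N NaOH/50% methanol and centrifuged, and fluorescence is read at ex 485/em 520 nm. Results are mean ± SD of 3 independent experiments.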

vitamin E
Effect of antioxidant on ritonavir-induced inhibition of SEAP activity [1]: significantly inhibited
Effect of antioxidant on ritonavir-induced CHOP expression (CHOP): less effect

CC(C)c1nc(CN(C)C(=O)N[C@H](C(=O)N[C@@H](Cc2ccccc2)C[C@H](O)[C@H](Cc2ccccc2)NC(=O)OCc2cncs2)C(C)C)cs1 [ritonavir, reference compound]
CHOP expression (CHOP; 15 µM): significantly induced

CCCCCCCC/C=C\CCCCCCCC(=O)O [oleic acid]
Effect of antioxidant on ritonavir-induced inhibition of SEAP activity [1]: significantly inhibited
Effect of antioxidant on ritonavir-induced CHOP expression (CHOP): significantly reduced
Effect of antioxidant on ritonavir-induced ROS production (IEC-6 cells): able to reduce

CCCCC/C=C\C/C=C\CCCCCCCC(=O)OCC [ethyl linoleate]
Effect of antioxidant on ritonavir-induced inhibition of SEAP activity [1]: significantly inhibited
Effect of antioxidant on ritonavir-induced CHOP expression (CHOP): significantly reduced
Effect of antioxidant on ritonavir-induced ROS production (IEC-6 cells): able to reduce

O=C1O[C@H]([C@@H](O)CO)C(O)=C1O [vitamin C]
Effect of antioxidant on ritonavir-induced inhibition of SEAP activity [1]: significantly inhibited
Effect of antioxidant on ritonavir-induced CHOP expression (CHOP): significantly reduced
Effect of antioxidant on ritonavir-induced ROS production (IEC-6 cells): able to reduce
